ChEMBL document CHEMBL3098106 (Bioorg Med Chem, 2014)

Assays:
[1] = Antitumor activity against Sprague-Dawley rat mammary tumor cells assessed as increase in apoptotic index at 200 mg/kg, po after 7 days by TUNEL assay relative to control; type: functional
Outline: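 Female Sprague Dawley rats with N-methyl-nitrosourea-induced mammary cancers (about 200 mm²) were given the retinoid in Teklad diet for 7 days. BrdU was injected 2 h before CO₂ euthanasia. Cancers were excised and fixed in 10% formalin. Each index is the ratio of treated to vehicle-fed animals.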

[2] = system: Rattus norvegicus; assay: Toxicity in Sprague-Dawley rat assessed as increase in body weight at 200 mg/kg, po after 7 days relative to control; type: organism-based; parameters: dose 200 mg/kg, route oral; details: in vivo, 168 h
[3] = system: Rattus norvegicus; assay: Toxicity in Sprague-Dawley rat assessed as liver weight measured per 100 g of body weight at 200 mg/kg, po after 7 days (reference value: 3.3 g); type: organism-based; parameters: dose 200 mg/kg, route oral; details: in vivo, 168 h
[4] = system: Rattus norvegicus; assay: Toxicity in 216 days old Sprague-Dawley rat assessed as increase in serum triglyceride level at 200 mg/kg, po administered with diet after 7 days relative to control; type: organism-based; parameters: dose 200 mg/kg, route oral; details: in vivo, 168 h
[5] = system: Rattus norvegicus; assay: Toxicity in 50 days old Sprague-Dawley rat assessed as increase in serum triglyceride level at 200 mg/kg, po administered with diet after 7 days relative to control; type: organism-based; parameters: dose 200 mg/kg, route oral; details: in vivo, 168 h

Row | Structure (SMILES) | Activity [1] [%] | Activity [2] [%] | Activity [3] [g] | Activity [4] [%] | Activity [5] [%]
1 | CC(=C/C=C/C(C)=C/C(=O)O)/C=C1\CC[C@@H](C)c2ccccc21 | 150 | 3 | 4.2 |  | 
2 | CC1=C(/C=C/C(C)=C\C=C\C(C)=C\C(=O)O)C(C)(C)CCC1 [ALITRETINOIN] |  | 3 |  |  | 
3 | C=C(c1ccc(C(=O)O)cc1)c1cc2c(cc1C)C(C)(C)CCC2(C)C [BEXAROTENE] |  | 3 |  |  | 
4 | CC(=C/C=C/C(C)=C/C(=O)O)/C=C1\CCCc2ccccc21 [UAB-30] | 33 | 3 |  |  | 
5 | CC(=C/C=C/C(C)=C/C(=O)O)/C=C1\CC[C@H](C)c2ccccc21 | 300 | 3 | 3.8 | 175 | 
6 | CC(=C/C=C/C(C)=C/C(=O)O)/C=C1\CCC(C)c2ccccc21 (racemic) | 300 | 3 |  | 370 | 566
